Source: BindingDB's records for doi:10.1016/j.ejmech.2019.111611 (The University of Queensland, 2019)

These molecules were tested against T1, Fe(3+)-Zn(2+) purple acid phosphatase (Phaseolus vulgaris, UniProt P80366) (assay: Competitive inhibition of red kidney bean PAP using varying levels of pNPP as substrate measured at pH 6.2 by UV-vis spectrophotometric analysis).
T1 sequence (P80366 whole entry): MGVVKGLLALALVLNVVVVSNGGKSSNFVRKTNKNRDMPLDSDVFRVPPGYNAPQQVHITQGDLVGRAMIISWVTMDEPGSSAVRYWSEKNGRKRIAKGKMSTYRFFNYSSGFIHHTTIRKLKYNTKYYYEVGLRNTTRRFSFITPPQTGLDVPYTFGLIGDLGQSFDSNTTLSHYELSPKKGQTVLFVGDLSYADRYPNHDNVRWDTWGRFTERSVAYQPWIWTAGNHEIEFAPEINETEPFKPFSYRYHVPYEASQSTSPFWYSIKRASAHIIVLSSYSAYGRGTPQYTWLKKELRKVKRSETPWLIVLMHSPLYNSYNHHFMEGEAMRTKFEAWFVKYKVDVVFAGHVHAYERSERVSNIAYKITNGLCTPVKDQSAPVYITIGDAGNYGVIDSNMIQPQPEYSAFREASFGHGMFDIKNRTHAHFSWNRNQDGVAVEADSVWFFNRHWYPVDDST
Method in brief: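 Red kidney bean PAP (rkbPAP), purified, at 8.4 nM. p-NPP 1–15 mM in 0.1 M MES pH 6.2 with 25% DMSO, 25 °C. p-Nitrophenol formation followed at 405 nm (Δε 1834.4 mol−1 L cm−1). Inhibitor concentration varied; competitive constant Kic from non-linear regression using a general inhibition equation.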

SMILES | Ki
CCCCCCCCCCCCCCCCOC(c1cccc2ccccc12)P(=O)(O)O (stereo unspecified) | 400 nM
CCCCCCCCCCCCCCCCCCCCOC(c1cccc2ccccc12)P(=O)(O)O (stereo unspecified) | 800 nM
CCCCCCCCCCCCCCCCCCOC(c1cccc2ccccc12)P(=O)(O)O (stereo unspecified) | 500 nM
CCCCCCCCCCCCOC(c1cccc2ccccc12)P(=O)(O)O (stereo unspecified) | 4500 nM
CCCCCCCCCCCCCCCCCCCCCCOC(c1cccc2ccccc12)P(=O)(O)O (stereo unspecified) | 14000 nM
CCCCCCCCCCCCCCOC(c1cccc2ccccc12)P(=O)(O)O (stereo unspecified) | 200 nM
